The Ki is the dissociation constant of the complex between target and ligand, obtained from inhibition or displacement. For orientation: logP means a log measure of how a compound divides between an organic and an aqueous phase.

For data set [1], the target named is T1, Protein kinase C epsilon type (Homo sapiens, UniProt Q02156).
T1 sequence (Q02156 whole entry): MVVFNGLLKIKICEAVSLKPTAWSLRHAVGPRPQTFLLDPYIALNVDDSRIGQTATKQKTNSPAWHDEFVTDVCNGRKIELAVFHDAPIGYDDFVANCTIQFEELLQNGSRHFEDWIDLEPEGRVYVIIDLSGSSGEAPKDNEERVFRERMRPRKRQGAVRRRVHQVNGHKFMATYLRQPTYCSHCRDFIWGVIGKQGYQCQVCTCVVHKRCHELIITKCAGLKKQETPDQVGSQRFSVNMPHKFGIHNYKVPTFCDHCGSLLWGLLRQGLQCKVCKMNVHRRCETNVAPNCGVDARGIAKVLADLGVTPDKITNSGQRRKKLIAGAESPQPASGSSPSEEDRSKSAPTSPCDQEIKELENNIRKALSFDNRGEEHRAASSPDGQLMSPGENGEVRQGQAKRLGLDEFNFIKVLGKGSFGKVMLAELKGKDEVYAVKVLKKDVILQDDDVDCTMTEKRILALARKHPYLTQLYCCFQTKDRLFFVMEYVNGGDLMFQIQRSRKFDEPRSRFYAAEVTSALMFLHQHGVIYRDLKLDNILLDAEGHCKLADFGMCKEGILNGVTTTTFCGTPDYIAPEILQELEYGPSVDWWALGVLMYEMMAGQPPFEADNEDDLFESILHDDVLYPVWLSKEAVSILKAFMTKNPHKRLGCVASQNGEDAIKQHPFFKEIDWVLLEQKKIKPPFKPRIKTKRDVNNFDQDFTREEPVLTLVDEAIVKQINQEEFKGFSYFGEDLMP
The experiment in a line: Displacement of [20-3H] phorbol 12, 13-dibutylate from recombinant PKCepsilon (unknown origin) in presence of 100 ug/ml 100% phosphatidylserine.

The target of data set [2] is T1, Protein kinase C epsilon type. The experiment in a line: Displacement of [20-3H] phorbol 12, 13-dibutylate from recombinant PKCepsilon (unknown origin) in presence of nuclear membrane mimetic lipid mixture. The class given is cell membranes.
Data set [3] concerns the target T2, Protein kinase C alpha type (Homo sapiens, UniProt P17252). The experiment in a line: Displacement of [20-3H] phorbol 12, 13-dibutylate from recombinant PKCalpha (unknown origin) in presence of 100 ug/ml 100% phosphatidylserine.
Data set [4] concerns the target T2, Protein kinase C alpha type. Nature of the data set: Displacement of [20-3H] phorbol 12, 13-dibutylate from recombinant PKCalpha (unknown origin) in presence of nuclear membrane mimetic lipid mixture. It is filed as cell membranes.
For data set [5], the species on record is Homo sapiens. Nature of the data set: Selectivity index, ratio of Ki for recombinant PKCalpha (unknown origin) in presence of nuclear membrane mimetic lipid mixture to Ki for recombinant PKCepsilon (unknown origin) in presence of nuclear membrane mimetic lipid mixture. The class given is cell membranes. The gist of the method:
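Ki values for recombinant PKC-alpha and PKC-epsilon were each measured by competition with [20-3H]PDBu in the nuclear-membrane-mimetic lipid mix (POPC/POPE/POPS/POPI/cholesterol 61:21:4:7:6). The ratio is PKC-alpha Ki divided by PKC-epsilon Ki.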

The species entered for data set [6] is Homo sapiens. The experiment in a line: Selectivity index, ratio of Ki for recombinant PKCalpha (unknown origin) in presence of 100 ug/ml 100% phosphatidylserine to Ki for recombinant PKCepsilon (unknown origin) in presence of 100 ug/ml 100% phosphatidylserine.
Data set [7] can be described thus: Lipophilicity, log P of the compound. The class given is physicochemical. To be noted: octanol/water.

Take `CCCCCC=CCC=CCCCCCCCC(=O)OCC1(CO)C/C(=C\CC(C)C)C(=O)O1` (configuration not stated): the inhibition constant Ki is 2.14 nM in data set [1], 13.1 nM in data set [2], 4.33 nM in data set [3] and 24.7 nM in data set [4]. Also, the results for the Ratio Ki in the data set listed under Homo sapiens [5] and in the data set listed under Homo sapiens [6] were 1.9 and 2, respectively. In addition, the lipophilicity (logP) in data set [7] (read-out: logP) was determined as 8.29.
With `CCCCCCCCCCCCCCCCCC(=O)OCC1(CO)C/C(=C/CC(C)C)C(=O)O1` (configuration not stated), the inhibition constant Ki in data set [1] turned out to be 19.3 nM; in data set [2], 34 nM; in data set [3], 43.9 nM; in data set [4] it was 106 nM. The Ratio Ki was 3.1 in the data set filed under Homo sapiens [5] and 2.3 in the data set listed under Homo sapiens [6]. The logP in data set [7] (read-out: logP) turned out to be 8.72.
Consider `CC(C)C/C=C1/CC(CO)(COC(=O)CC(CC(C)C)CC(C)C)OC1=O` (configuration not stated), for which the inhibitory constant (Ki) in data set [1] came to 2.37 nM; in data set [2] it was 15.6 nM; in data set [3], 4.74 nM; in data set [4], 57 nM. Further, the Ratio Ki was determined as 3.6 in the data set filed under Homo sapiens [5] and 2 in the data set listed under Homo sapiens [6]. The log partition coefficient (logP) in data set [7] (read-out: logP) is 5.06.
Take `CCCCCCC#CC#CCCCCCCCC(=O)OCC1(CO)C/C(=C\CC(C)C)C(=O)O1` (configuration not stated): the Ki is 5.24 nM in data set [1], 12.8 nM in data set [2], 8.31 nM in data set [3] and 60.8 nM in data set [4]. The Ratio Ki amounted to 4.8 in the data set filed under Homo sapiens [5] and 1.6 in the data set listed under Homo sapiens [6]. In data set [7] (read-out: logP), the logP was found to be 7.82.
As to `CCCCCCC#CC#CCCCCCCCC(=O)OCC1(CO)C/C(=C/CC(C)C)C(=O)O1` (configuration not stated), the Ki was 13.4 nM in data set [1], 40.3 nM in data set [2], 9.8 nM in data set [3] and 44.8 nM in data set [4]. Besides, the figures for the Ratio Ki in the data set filed under Homo sapiens [5] and in the data set listed under Homo sapiens [6] were 1.1 and 0.7, respectively. Moreover, the logP in data set [7] (read-out: logP) was 7.82.
As for `CCCCCC=CCC=CCCCCCCCC(=O)OCC1(CO)C/C(=C/CC(C)C)C(=O)O1` (configuration not stated), the Ki in data set [1] was 12.2 nM; in data set [2] it was 19.5 nM; in data set [3] it was 7.05 nM; in data set [4], 26.2 nM. Further, the values for the Ratio Ki in the data set listed under Homo sapiens [5] and in the data set filed under Homo sapiens [6] were 1.3 and 0.6, respectively. Also, the logP in data set [7] (read-out: logP) is 8.29.
Take `CCCCCC1CC1CC1CC1CCCCCCC/C=C1/CC(CO)(COC(=O)C(C)(C)C)OC1=O` (configuration not stated): the Ki is 15.2 nM in data set [1], 58.8 nM in data set [2], 33.1 nM in data set [3] and 73 nM in data set [4]. For the same molecule, the Ratio Ki in the data set listed under Homo sapiens [5] worked out at 1.2; in the data set listed under Homo sapiens [6], 2.2. The molecule also showed a log partition coefficient (logP) in data set [7] of 9.15.
For `CCCCCC1OC1CC1OC1CCCCCCCC(=O)OCC1(CO)C/C(=C/CC(C)C)C(=O)O1` (configuration not stated), the inhibition constant Ki in data set [1] came to 16.3 nM; in data set [2], 63 nM; in data set [3], 16.5 nM; in data set [4], 103 nM. The Ratio Ki turned out to be 1.6 in the data set filed under Homo sapiens [5] and 1 in the data set listed under Homo sapiens [6]. Also, in data set [7] (read-out: logP), the lipophilicity (logP) came to 5.69.
Turning to `CCCCC/C=C\C/C=C\CCCCCCC/C=C1/CC(CO)(COC(=O)C(C)(C)C)OC1=O` (configuration not stated), the Ki in data set [1] stood at 5.06 nM; in data set [2], 9.6 nM; in data set [3], 7.2 nM; in data set [4] it was 31.1 nM. Also, the Ratio Ki in the data set listed under Homo sapiens [5] came to 3.2; in the data set filed under Homo sapiens [6], 1.4. Moreover, in data set [7] (read-out: logP), the log partition coefficient (logP) was 8.25.
For `CCCCCC1OC1CC1OC1CCCCCCCC(=O)OCC1(CO)C/C(=C\CC(C)C)C(=O)O1` (configuration not stated), the inhibition constant (Ki) in data set [1] was found to be 7.46 nM; in data set [2], 16.9 nM; in data set [3], 13.2 nM; in data set [4], 116 nM. Further, the Ratio Ki in the data set listed under Homo sapiens [5] came out at 6.9; in the data set filed under Homo sapiens [6], 1.8. The logP in data set [7] (read-out: logP) came out at 5.69.
For the molecule `CCCCCCCCCCCCCCCCCC(=O)OCC1(CO)C/C(=C\CC(C)C)C(=O)O1` (configuration not stated), the inhibitory constant (Ki) in data set [1] was determined as 11.4 nM; in data set [2], 47 nM; in data set [3], 30.8 nM; in data set [4], 99 nM. Further, the Ratio Ki in the data set listed under Homo sapiens [5] turned out to be 2.1; in the data set listed under Homo sapiens [6], 2.7. Besides, the log partition coefficient (logP) in data set [7] (read-out: logP) worked out at 8.72.
Consider `CCCCCC1CC1CC1CC1CCCCCCC/C=C1\CC(CO)(COC(=O)C(C)(C)C)OC1=O` (configuration not stated), for which the Ki in data set [1] worked out at 8.3 nM; in data set [2] it was 41 nM; in data set [3] it was 26.7 nM; in data set [4] it was 110 nM. For the same molecule, the values for the Ratio Ki in the data set filed under Homo sapiens [5] and in the data set filed under Homo sapiens [6] were 2.7 and 3.2, respectively. The same molecule displayed a logP in data set [7] of 9.15.
For the molecule `CCCCC/C=C\C/C=C\CCCCCCC/C=C1\CC(CO)(COC(=O)C(C)(C)C)OC1=O` (configuration not stated), the inhibition constant (Ki) is 4.1 nM in data set [1], 5.2 nM in data set [2], 8.26 nM in data set [3] and 25.7 nM in data set [4]. In addition, the Ratio Ki in the data set listed under Homo sapiens [5] turned out to be 4.9; in the data set filed under Homo sapiens [6] it was 2. The logP in data set [7] (read-out: logP) came to 8.25.
Consider `CC(C)CC(C/C=C1\CC(CO)(COC(=O)C(C)(C)C)OC1=O)CC(C)C` (configuration not stated), for which the Ki in data set [1] is 1.03 nM; in data set [2] it was 1.43 nM; in data set [3], 8.3 nM; in data set [4], 46 nM. The Ratio Ki in the data set filed under Homo sapiens [5] is 32.2; in the data set filed under Homo sapiens [6], 8.1.
On to `CC(C)C/C=C1\CC(CO)(COC(=O)CC(CC(C)C)CC(C)C)OC1=O` (configuration not stated), for which the inhibition constant Ki in data set [1] was found to be 1.21 nM; in data set [2], 3 nM; in data set [3], 2.78 nM; in data set [4] it was 15.4 nM. The Ratio Ki in the data set listed under Homo sapiens [5] was 5.1; in the data set filed under Homo sapiens [6], 2.3. Moreover, the lipophilicity (logP) in data set [7] (read-out: logP) worked out at 5.06.
With `CCCCCCCCC#CCCCCCCCC(=O)OCC1(CO)C/C(=C/CC(C)C)C(=O)O1` (configuration not stated), the Ki in data set [1] is 7.12 nM; in data set [2], 34.6 nM; in data set [3], 12.6 nM; in data set [4], 38.7 nM. In addition, the Ratio Ki in the data set listed under Homo sapiens [5] came out at 1.1; in the data set listed under Homo sapiens [6], 1.8. For the same molecule, the lipophilicity (logP) in data set [7] (read-out: logP) was 8.01.
Regarding `CCCCCCCCC#CCCCCCCCC(=O)OCC1(CO)C/C(=C\CC(C)C)C(=O)O1` (configuration not stated), the Ki in data set [1] is 4.79 nM; in data set [2], 9.1 nM; in data set [3] it was 8.7 nM; in data set [4], 43.8 nM. For the same molecule, the Ratio Ki is 4.8 in the data set listed under Homo sapiens [5] and 1.8 in the data set listed under Homo sapiens [6]. The log partition coefficient (logP) in data set [7] (read-out: logP) was 8.01.
Regarding `CCCCCC1CC1CC1CC1CCCCCCCC(=O)OCC1(CO)C/C(=C\CC(C)C)C(=O)O1` (configuration not stated), the Ki is 5.5 nM in data set [1], 19.8 nM in data set [2], 10.2 nM in data set [3] and 60 nM in data set [4]. The Ratio Ki turned out to be 3 in the data set filed under Homo sapiens [5] and 1.9 in the data set listed under Homo sapiens [6]. This molecule returned a logP in data set [7] of 9.19.
As to `CCCCCC1CC1CC1CC1CCCCCCCC(=O)OCC1(CO)C/C(=C/CC(C)C)C(=O)O1` (configuration not stated), the Ki worked out at 9.8 nM in data set [1], 30.7 nM in data set [2], 15.4 nM in data set [3] and 44 nM in data set [4]. The Ratio Ki in the data set filed under Homo sapiens [5] is 1.4; in the data set listed under Homo sapiens [6], 1.6. This molecule came in with a lipophilicity (logP) in data set [7] of 9.19.
